Results from ChEMBL document CHEMBL1127833, “Structure determination, pharmacological evaluation, and structure-activity studies of a new cyclic peptide substance P antagonist containing the new amino acid 3-prenyl-beta-hydroxytyrosine, isolated from Aspergillus flavipes” (J Med Chem, 1994).

Experiments:
Substance-K receptor = molecular target: T1, Substance-K receptor (Homo sapiens, UniProt P21452); assay: Displacement of [125I]-NKA substance P binding to human urinary bladder membrane protein (NK2)
T1 sequence (P21452 whole entry): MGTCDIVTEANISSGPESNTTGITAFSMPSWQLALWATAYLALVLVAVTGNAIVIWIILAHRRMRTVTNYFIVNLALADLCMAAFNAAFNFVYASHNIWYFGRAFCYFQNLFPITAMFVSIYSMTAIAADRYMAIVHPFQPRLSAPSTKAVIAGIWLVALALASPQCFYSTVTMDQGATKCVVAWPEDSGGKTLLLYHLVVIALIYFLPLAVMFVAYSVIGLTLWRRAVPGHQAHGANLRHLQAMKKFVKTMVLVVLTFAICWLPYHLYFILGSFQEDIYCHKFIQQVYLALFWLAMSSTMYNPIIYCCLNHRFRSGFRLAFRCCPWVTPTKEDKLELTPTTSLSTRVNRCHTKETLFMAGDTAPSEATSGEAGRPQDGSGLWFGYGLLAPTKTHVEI
In short: (§1)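 Radioligand displacement at NK1 or NK2 sites, with Ki values averaged over two to eight determinations.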

Substance-P receptor = Substance-P receptor (Homo sapiens, UniProt P25103); assay: Displacement of [125I]- substance P binding to human astrocytoma cells (NK1); in short: as §1
Cavia porcellus = species on record: Cavia porcellus; assay: substance P induced guinea pig ileum
[1] = Functional antagonism by the ability to inhibit substance P induced 45 [Ca2+] efflux in human astrocytoma cells; format: cell-based
In short: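 Human astrocytoma cells stimulated with 3 nM substance P; the antagonist's inhibition of 45Ca2+ efflux was measured. Efflux seen without SP and antagonist was subtracted. Mean ± SEM from at least three experiments.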

Chain of Substance-P receptor (P25103 whole entry): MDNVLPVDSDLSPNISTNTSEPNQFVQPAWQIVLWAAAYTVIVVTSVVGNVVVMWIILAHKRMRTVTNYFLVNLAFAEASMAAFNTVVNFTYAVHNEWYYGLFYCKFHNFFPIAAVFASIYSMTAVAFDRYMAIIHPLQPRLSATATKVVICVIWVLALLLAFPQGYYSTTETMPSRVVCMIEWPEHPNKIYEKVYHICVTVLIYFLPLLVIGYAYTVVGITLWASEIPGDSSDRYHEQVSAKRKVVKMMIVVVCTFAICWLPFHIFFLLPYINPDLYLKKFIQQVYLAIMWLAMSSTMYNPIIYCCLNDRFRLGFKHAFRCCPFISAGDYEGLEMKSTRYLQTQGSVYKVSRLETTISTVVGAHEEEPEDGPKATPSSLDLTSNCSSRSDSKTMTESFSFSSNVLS

Row | Ki (Substance-K receptor) | Ki (Substance-P receptor) | pA2 (Cavia porcellus) | IC50 [1] | SMILES
1 | 27 µM | 48 µM | – | – | CC(C)[C@@H]1NC(=O)CNC(=O)[C@@H]2CCCN2C(=O)[C@@H](Cc2c[nH]c3ccccc23)NC(=O)CNC(=O)[C@H](Cc2ccc(OC(C)(C)C)cc2)NC(=O)CNC1=O
2 | 3.8 µM | 8 µM | 5.23 | – | CC(C)=CCc1cc(C(O)C2NC(=O)CNC(=O)[C@H](C(C)C)NC(=O)CNC(=O)[C@@H]3CCCN3C(=O)[C@@H](Cc3c[nH]c4ccccc34)NC(=O)CNC2=O)ccc1O (stereo partly drawn)
3 | > 100 µM | > 100 µM | – | – | CC(C)[C@@H]1NC(=O)CNC(=O)[C@@H]2CCCN2C(=O)[C@@H](Cc2c[nH]c3ccccc23)NC(=O)CNC(=O)C(C(O)c2ccc(O)cc2)NC(=O)CNC1=O (stereo partly drawn)
4 | 33 µM | 18 µM | – | – | COc1ccc(C(O)C2NC(=O)CNC(=O)[C@H](C(C)C)NC(=O)CNC(=O)[C@@H]3CCCN3C(=O)[C@@H](Cc3c[nH]c4ccccc34)NC(=O)CNC2=O)cc1 (stereo partly drawn)
5 | 73 µM | 72 µM | – | – | COc1ccc(CC2NC(=O)CNC(=O)[C@H](C(C)C)NC(=O)CNC(=O)[C@@H]3CCCN3C(=O)[C@@H](Cc3c[nH]c4ccccc34)NC(=O)CNC2=O)cc1 (stereo partly drawn)
6 | 1.6 µM | 0.12 µM | – | 0.43 µM | COc1ccc(C(O)C2NC(=O)CNC(=O)[C@H](C(C)C)NC(=O)CNC(=O)[C@@H]3CCCN3C(=O)[C@@H](Cc3c[nH]c4ccccc34)NC(=O)CNC2=O)cc1CC=C(C)C (stereo partly drawn)
7 | > 100 µM | > 100 µM | – | – | CC(C)[C@@H]1NC(=O)CNC(=O)[C@@H]2CCCN2C(=O)[C@@H](Cc2c[nH]c3ccccc23)NC(=O)CNC(=O)[C@H](Cc2ccc(O)cc2)NC(=O)CNC1=O
8 | 31 µM | 93 µM | – | – | CC(C)[C@@H]1NC(=O)CNC(=O)[C@@H]2CCCN2C(=O)C(Cc2c[nH]c3ccccc23)NC(=O)CNC(=O)[C@H](Cc2ccc(OC(C)(C)C)cc2)NC(=O)CNC1=O (single isomer, unassigned)
